# Measured values taken from ChEMBL document CHEMBL4808218, “Structural and biophysical characterization of the Burkholderia pseudomallei IspF inhibitor L-tryptophan hydroxamate” (Bioorg Med Chem Lett, 2021).
# Calls of active or inactive are those of the source. The rule behind the calls is not given here.
# Assays:
# [1] = target: T1, 2-C-methyl-D-erythritol 2,4-cyclodiphosphate synthase (Burkholderia pseudomallei (strain K96243), UniProt Q63T71); assay: Binding affinity to Burkholderia pseudomallei IspF at pH 7.4 measured by isothermal titration calorimetry method; conditions: read-out: Kd(app)
# T1 sequence (Q63T71 whole entry): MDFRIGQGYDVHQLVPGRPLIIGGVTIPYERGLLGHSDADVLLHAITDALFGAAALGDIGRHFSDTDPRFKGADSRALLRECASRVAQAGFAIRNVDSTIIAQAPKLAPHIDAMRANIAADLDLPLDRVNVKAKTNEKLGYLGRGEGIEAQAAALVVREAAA
# Method in brief: (§1)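 ITC titration of BpIspF with ligand at 25 °C, run in buffer at pH 6.0, 7.4 or 8.0 as set by the line. Fits gave Kb, ΔG°, ΔH°, -TΔS° and stoichiometry. Ligand concentration was set from the tryptophan extinction coefficient. The pH 6.0/7.4 ratio compares the apparent Kd from these two runs.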
# [2] = target: T2, 2-C-methyl-D-erythritol 2,4-cyclodiphosphate synthase (Burkholderia pseudomallei (strain K96243)) (UniProt Q63T71); assay: Binding affinity to Burkholderia pseudomallei IspF assessed as change in free energy at pH 7.4 measured by isothermal titration calorimetry method; method in brief: as §1
# T2 sequence (whole entry): T1 sequence (Q63T71 whole entry)
# [3] = target: T2, 2-C-methyl-D-erythritol 2,4-cyclodiphosphate synthase (Burkholderia pseudomallei (strain K96243)); assay: Binding affinity to Burkholderia pseudomallei IspF assessed as change in enthalpy at pH 7.4 measured by isothermal titration calorimetry method; method in brief: as §1
# [4] = target: T2, 2-C-methyl-D-erythritol 2,4-cyclodiphosphate synthase (Burkholderia pseudomallei (strain K96243)); assay: Binding affinity to Burkholderia pseudomallei IspF assessed as change in entropy at pH 7.4 measured by isothermal titration calorimetry method; method in brief: as §1
# [5] = target: T2, 2-C-methyl-D-erythritol 2,4-cyclodiphosphate synthase (Burkholderia pseudomallei (strain K96243)); assay: Binding affinity to Burkholderia pseudomallei IspF by STD NMR analysis
# [6] = target: T1, 2-C-methyl-D-erythritol 2,4-cyclodiphosphate synthase; assay: Binding affinity to Burkholderia pseudomallei IspF at pH 6 measured by isothermal titration calorimetry method; conditions: read-out: Kd(app); method in brief: as §1
# [7] = target: T1, 2-C-methyl-D-erythritol 2,4-cyclodiphosphate synthase; assay: Binding affinity to Burkholderia pseudomallei IspF at pH 8 measured by isothermal titration calorimetry method; conditions: read-out: Kd(app); method in brief: as §1
# [8] = target: T2, 2-C-methyl-D-erythritol 2,4-cyclodiphosphate synthase (Burkholderia pseudomallei (strain K96243)); assay: Binding affinity to Burkholderia pseudomallei IspF assessed as change in free energy at pH 6 measured by isothermal titration calorimetry method; method in brief: as §1
# [9] = target: T2, 2-C-methyl-D-erythritol 2,4-cyclodiphosphate synthase (Burkholderia pseudomallei (strain K96243)); assay: Binding affinity to Burkholderia pseudomallei IspF assessed as change in free energy at pH 8 measured by isothermal titration calorimetry method; method in brief: as §1
# [10] = target: T2, 2-C-methyl-D-erythritol 2,4-cyclodiphosphate synthase (Burkholderia pseudomallei (strain K96243)); assay: Binding affinity to Burkholderia pseudomallei IspF assessed as change in enthalpy at pH 6 measured by isothermal titration calorimetry method; method in brief: as §1
# [11] = target: T2, 2-C-methyl-D-erythritol 2,4-cyclodiphosphate synthase (Burkholderia pseudomallei (strain K96243)); assay: Binding affinity to Burkholderia pseudomallei IspF assessed as change in enthalpy at pH 8 measured by isothermal titration calorimetry method; method in brief: as §1
# [12] = target: T2, 2-C-methyl-D-erythritol 2,4-cyclodiphosphate synthase (Burkholderia pseudomallei (strain K96243)); assay: Binding affinity to Burkholderia pseudomallei IspF assessed as change in entropy at pH 6 measured by isothermal titration calorimetry method; method in brief: as §1
# [13] = target: T2, 2-C-methyl-D-erythritol 2,4-cyclodiphosphate synthase (Burkholderia pseudomallei (strain K96243)); assay: Binding affinity to Burkholderia pseudomallei IspF assessed as change in entropy at pH 8 measured by isothermal titration calorimetry method; method in brief: as §1
# [14] = target: T2, 2-C-methyl-D-erythritol 2,4-cyclodiphosphate synthase (Burkholderia pseudomallei (strain K96243)); assay: Ratio of apparent Kd for Burkholderia pseudomallei IspF at pH 6 to apparent Kd for Burkholderia pseudomallei IspF at pH 7.4; method in brief: as §1
# [15] = target: T3, 2-C-methyl-D-erythritol 2,4-cyclodiphosphate synthase (Escherichia coli (strain K12), UniProt P62617); assay: Binding affinity to Escherichia coli IspF at pH 7.4 measured by isothermal titration calorimetry method; conditions: read-out: Kd(app)
# T3 sequence (P62617 whole entry): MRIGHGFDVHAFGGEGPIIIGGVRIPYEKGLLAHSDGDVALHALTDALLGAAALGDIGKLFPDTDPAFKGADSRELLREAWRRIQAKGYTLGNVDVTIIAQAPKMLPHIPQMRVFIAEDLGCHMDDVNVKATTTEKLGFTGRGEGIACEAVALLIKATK
# [16] = target: T4, 2-C-methyl-D-erythritol 2,4-cyclodiphosphate synthase (Escherichia coli (strain K12)) (UniProt P62617); assay: Binding affinity to Escherichia coli IspF assessed as change in free energy at pH 7.4 measured by isothermal titration calorimetry method
# T4 sequence (whole entry): T3 sequence (P62617 whole entry)
compound,measurement,setting,value
N[C@@H](Cc1c[nH]c2ccccc12)C(=O)O [TRYPTOPHAN],Kd,[1],> 1000 µM
N[C@H](Cc1c[nH]c2ccccc12)C(=O)O [D-TRYPTOPHAN],Kd,[1],> 1000 µM
N[C@H](Cc1c[nH]c2ccccc12)C(=O)NO,Kd,[1],64 µM
same,deltaG,[2],-5.7 kcal/mol
same,deltaH,[3],-6.65 kcal/mol
same,-TdeltaS,[4],0.9 kcal/mol
CC(C)=CCC/C(C)=C/COP(=O)(O)OP(=O)(O)O,Activity,[5],inactive
N[C@@H](Cc1c[nH]c2ccccc12)C(=O)NO,Kd,[1],36 µM
same,Kd,[6],848 µM
same,Kd,[7],24 µM
same,deltaG,[2],-6.1 kcal/mol
same,deltaG,[8],-4.19 kcal/mol
same,deltaG,[9],-6.29 kcal/mol
same,deltaH,[10],1.1 kcal/mol
same,deltaH,[11],-8.3 kcal/mol
same,-TdeltaS,[12],-5.2 kcal/mol
same,-TdeltaS,[13],2 kcal/mol
same,Ratio,[14],25
same,Kd,[15],22 µM
same,deltaG,[16],-6.4 kcal/mol
same,Activity,[5],Active
